From ChEMBL document CHEMBL4428053, “Application of a Parallel Synthetic Strategy in the Discovery of Biaryl Acyl Sulfonamides as Efficient and Selective NaV1.7 Inhibitors” (J Med Chem, 2016) come the findings set out here.

Each structure is given as a SMILES string. Active and inactive are the calls of the source. No cut-off for these calls is given here. A value given as a limit tells only on which side of the number the result lay.

Data set [1] has as its target T1, Sodium channel protein type 9 subunit alpha (Homo sapiens, UniProt Q15858). The data set can be described thus: Inhibition of human Nav1.7 expressed in HEK293 cells incubated for 3 to 5 mins at -125 mV holding potential by electrophysiology assay. In kind it is cell-based.
Target sequence in this assay (Q15858 whole entry): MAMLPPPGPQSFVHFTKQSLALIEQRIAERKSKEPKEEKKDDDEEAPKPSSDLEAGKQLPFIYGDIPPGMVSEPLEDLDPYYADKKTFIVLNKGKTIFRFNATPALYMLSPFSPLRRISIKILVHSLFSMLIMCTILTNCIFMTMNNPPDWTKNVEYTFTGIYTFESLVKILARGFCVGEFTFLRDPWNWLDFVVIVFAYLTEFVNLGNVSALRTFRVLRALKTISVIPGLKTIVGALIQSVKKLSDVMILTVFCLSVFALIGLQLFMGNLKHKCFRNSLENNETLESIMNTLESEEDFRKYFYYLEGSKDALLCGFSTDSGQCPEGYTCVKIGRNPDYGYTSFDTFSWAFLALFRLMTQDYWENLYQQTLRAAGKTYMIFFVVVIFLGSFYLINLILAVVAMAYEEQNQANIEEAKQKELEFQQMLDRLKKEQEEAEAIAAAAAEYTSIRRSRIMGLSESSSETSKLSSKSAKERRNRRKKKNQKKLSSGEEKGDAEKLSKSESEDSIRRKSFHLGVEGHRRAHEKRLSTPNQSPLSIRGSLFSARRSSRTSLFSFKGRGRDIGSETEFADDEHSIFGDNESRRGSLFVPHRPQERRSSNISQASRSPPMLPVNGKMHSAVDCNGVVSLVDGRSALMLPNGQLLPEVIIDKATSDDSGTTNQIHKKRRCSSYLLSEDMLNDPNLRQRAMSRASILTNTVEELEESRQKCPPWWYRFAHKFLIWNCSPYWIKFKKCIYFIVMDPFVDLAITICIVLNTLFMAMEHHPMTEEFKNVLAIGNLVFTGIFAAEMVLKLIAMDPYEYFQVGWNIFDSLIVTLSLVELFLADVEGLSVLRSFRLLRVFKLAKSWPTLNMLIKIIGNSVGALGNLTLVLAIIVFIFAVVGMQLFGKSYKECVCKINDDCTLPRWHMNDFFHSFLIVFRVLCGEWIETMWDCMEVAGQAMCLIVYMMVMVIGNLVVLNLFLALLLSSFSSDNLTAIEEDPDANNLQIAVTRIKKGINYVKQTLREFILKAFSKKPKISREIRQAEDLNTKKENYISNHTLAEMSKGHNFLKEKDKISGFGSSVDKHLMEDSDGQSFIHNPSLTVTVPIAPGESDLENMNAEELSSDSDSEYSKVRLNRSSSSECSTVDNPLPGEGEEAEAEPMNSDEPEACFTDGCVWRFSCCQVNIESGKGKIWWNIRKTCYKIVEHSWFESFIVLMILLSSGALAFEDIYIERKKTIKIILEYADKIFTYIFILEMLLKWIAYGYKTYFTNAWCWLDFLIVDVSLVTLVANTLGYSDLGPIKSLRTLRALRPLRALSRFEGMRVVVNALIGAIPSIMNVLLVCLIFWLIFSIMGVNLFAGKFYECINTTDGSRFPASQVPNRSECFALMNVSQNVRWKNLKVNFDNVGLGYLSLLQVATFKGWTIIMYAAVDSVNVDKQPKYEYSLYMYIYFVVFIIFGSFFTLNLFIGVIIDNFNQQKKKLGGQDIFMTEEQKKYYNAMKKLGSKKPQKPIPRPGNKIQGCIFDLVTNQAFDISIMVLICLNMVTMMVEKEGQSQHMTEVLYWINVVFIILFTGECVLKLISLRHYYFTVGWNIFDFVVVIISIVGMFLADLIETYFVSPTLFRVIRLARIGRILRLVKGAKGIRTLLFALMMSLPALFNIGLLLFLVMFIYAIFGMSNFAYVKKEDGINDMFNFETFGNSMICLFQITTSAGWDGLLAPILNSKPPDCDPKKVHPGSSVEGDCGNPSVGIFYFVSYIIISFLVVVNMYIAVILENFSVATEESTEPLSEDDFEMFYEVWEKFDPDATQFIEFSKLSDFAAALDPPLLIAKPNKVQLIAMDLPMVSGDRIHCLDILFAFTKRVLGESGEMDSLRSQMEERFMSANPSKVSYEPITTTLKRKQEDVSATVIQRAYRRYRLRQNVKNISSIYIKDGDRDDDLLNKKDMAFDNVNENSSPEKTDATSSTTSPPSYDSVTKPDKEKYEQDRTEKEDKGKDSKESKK
The target in data set [2] is T1, Sodium channel protein type 9 subunit alpha. The data set is described as follows: Inhibition of human Nav1.7 expressed in HEK293 cells at 5 uM incubated for 3 to 5 mins at -125 mV holding potential by electrophysiology assay relative to control. In kind it is cell-based.
Target sequence in this assay (Q15858 whole entry, looked up): as the sequence (Q15858 whole entry) above
Data set [3] is described as follows: in vitro. To be noted: rat, liver microsomes.
The nature of data set [4]: in vitro. To be noted: human, liver microsomes.
For data set [5], the target named is Sodium channel protein type 5 subunit alpha (Homo sapiens, UniProt Q14524). The data set is described as follows: Inhibition of human Nav1.5 expressed in HEK293 cells incubated for 3 to 5 mins at -50 mV holding potential by electrophysiology assay. In kind it is cell-based.
The target in data set [6] is Voltage-gated inwardly rectifying potassium channel KCNH2 (Homo sapiens, UniProt Q12809).
The subject of data set [7] is Mus musculus. The data set is described as follows: In vivo inhibition of Nav1.7 in C57BL/6 mouse assessed as reduction in histamine-induced scratching bouts at 30 mg/kg, po administered 4 hrs prior to histamine challenge measured for 15 mins. In kind it is functional, organism-based. In short, it runs like this: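 Mice were dosed orally with vehicle, diphenhydramine (30 mg/kg, n = 8) or test article at 30 (n = 9), 100 (n = 10) or 300 (n = 10) mg/kg; vehicle n = 12. All groups received histamine intradermally. Total scratch bouts were counted, with unbound plasma concentration reported per dose. Statistics: one-way ANOVA with Dunnett's test versus vehicle.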

Chain of Sodium channel protein type 5 subunit alpha (Q14524 whole entry): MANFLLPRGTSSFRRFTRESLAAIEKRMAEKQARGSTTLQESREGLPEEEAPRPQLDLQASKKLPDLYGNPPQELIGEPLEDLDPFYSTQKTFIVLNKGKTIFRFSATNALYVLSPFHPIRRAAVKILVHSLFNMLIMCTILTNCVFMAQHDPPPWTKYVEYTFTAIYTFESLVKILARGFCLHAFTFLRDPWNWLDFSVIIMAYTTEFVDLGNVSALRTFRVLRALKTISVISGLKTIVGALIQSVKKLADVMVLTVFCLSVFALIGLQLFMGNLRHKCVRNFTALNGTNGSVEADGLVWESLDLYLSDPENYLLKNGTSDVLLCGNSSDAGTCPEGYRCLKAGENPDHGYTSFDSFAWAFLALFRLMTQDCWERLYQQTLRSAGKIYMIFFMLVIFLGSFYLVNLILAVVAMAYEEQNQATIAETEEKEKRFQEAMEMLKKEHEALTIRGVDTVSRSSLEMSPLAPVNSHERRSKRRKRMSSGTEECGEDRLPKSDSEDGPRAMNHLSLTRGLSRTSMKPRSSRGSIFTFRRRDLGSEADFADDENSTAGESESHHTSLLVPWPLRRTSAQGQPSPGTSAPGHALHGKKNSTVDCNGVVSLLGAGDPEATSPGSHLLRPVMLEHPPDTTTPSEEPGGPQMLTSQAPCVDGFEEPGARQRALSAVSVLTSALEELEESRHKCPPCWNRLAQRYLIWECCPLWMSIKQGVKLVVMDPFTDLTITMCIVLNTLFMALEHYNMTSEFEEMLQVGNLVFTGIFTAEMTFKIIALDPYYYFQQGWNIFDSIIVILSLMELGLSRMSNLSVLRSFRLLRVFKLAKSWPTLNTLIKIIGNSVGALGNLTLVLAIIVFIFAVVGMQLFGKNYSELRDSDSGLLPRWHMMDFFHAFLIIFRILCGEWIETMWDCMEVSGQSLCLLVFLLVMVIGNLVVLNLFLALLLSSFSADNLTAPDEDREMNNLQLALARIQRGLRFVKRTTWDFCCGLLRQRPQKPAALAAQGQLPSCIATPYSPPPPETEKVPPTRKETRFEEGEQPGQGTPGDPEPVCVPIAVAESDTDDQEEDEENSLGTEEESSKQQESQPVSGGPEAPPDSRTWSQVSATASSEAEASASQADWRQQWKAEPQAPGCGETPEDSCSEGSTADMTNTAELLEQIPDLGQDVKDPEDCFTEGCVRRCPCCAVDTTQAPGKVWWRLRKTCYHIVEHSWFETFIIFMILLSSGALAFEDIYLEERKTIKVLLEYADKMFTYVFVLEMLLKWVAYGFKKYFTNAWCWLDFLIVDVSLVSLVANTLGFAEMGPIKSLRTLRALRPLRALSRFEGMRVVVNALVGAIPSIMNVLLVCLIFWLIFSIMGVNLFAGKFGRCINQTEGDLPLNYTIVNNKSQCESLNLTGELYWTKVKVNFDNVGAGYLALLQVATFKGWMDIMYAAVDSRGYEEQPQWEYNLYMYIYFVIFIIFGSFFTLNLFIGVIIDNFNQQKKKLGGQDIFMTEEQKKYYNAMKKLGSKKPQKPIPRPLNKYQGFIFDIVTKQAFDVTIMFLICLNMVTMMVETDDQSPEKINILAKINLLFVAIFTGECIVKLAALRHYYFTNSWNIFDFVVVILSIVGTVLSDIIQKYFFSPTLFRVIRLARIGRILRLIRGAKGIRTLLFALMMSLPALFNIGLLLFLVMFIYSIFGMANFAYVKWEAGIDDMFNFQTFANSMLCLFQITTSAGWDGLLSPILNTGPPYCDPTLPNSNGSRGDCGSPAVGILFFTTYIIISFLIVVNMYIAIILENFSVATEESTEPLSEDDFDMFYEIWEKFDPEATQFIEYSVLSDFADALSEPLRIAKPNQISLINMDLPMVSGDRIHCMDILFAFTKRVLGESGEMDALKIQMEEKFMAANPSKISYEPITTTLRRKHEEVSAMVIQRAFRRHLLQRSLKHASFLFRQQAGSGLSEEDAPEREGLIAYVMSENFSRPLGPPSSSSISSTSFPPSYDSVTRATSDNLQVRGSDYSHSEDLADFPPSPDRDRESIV

Take `COc1cc(C(=O)NS(C)(=O)=O)c(F)cc1-c1cnc(OC2CCC2)c(Cl)c1`: half-maximal inhibition in data set [1] (IC50) required 110 nM.
With `CS(=O)(=O)NC(=O)Cc1ccc(NS(=O)(=O)c2ccc(Cl)c(Cl)c2)cc1`, the inhibition in data set [2] is under 5%.
In data set [1], `CC(C)COc1ncc(-c2c(F)cc(C(=O)NS(C)(=O)=O)cc2F)cc1Cl` had an IC50 of 1240 nM.
`COc1cc(C(=O)NS(C)(=O)=O)c(F)cc1-c1cnc(OCC2(C)CC2)c(Cl)c1` had an IC50 in data set [1] of 62 nM. The microsomal CLint at 1 µM in data set [3] was under 14 µL/min/mg; in data set [4], 110 µL/min/mg.
As for `CC(C)COc1ncc(-c2ccc(C(=O)NS(C)(=O)=O)cc2C(=O)N(C)C)cc1Cl`, the IC50 in data set [1] is over 42000 nM. In addition, the microsomal CLint at 1 µM in data set [3] was under 14 µL/min/mg; in data set [4], 19 µL/min/mg.
On to `CC(C)COc1ncc(-c2ccc(C(=O)NS(C)(=O)=O)cc2Cl)cc1Cl`, for which the IC50 in data set [1] was found to be 290 nM. Besides, the microsomal CLint at 1 µM was found to be 16.5 µL/min/mg in data set [3] and 30 µL/min/mg in data set [4].
Take `CS(=O)(=O)NC(=O)Cc1ccc(Cl)c(Cl)c1`: the inhibition in data set [2] was under 5%.
As to `COc1cc(C(=O)NS(C)(=O)=O)ccc1-c1cnc(OC2CCC2)c(Cl)c1`, the IC50 was determined as 550 nM in data set [1] and 17800 nM in data set [5]. Besides, the microsomal CLint at 1 µM stood at 17 µL/min/mg in data set [3] and 102 µL/min/mg in data set [4].
In data set [2], `CS(=O)(=O)NC(=O)c1cc(-c2ccc(Cl)c(Cl)c2)[nH]n1` gave an inhibition of under 5%.
For `CC(C)COc1ncc(-c2ccc(C(=O)NS(C)(=O)=O)cc2C#N)cc1Cl`, the IC50 was 1620 nM in data set [1] and 24000 nM in data set [5]. The figures for the microsomal CLint at 1 µM in data set [3] and in data set [4] were under 14 µL/min/mg and 20 µL/min/mg, respectively.
Compound `Cc1cc(-c2cnc(OCC(C)C)c(Cl)c2)ccc1C(=O)NS(C)(=O)=O` had an IC50 in data set [1] of over 42000 nM. Further, the figures for the microsomal CLint at 1 µM in data set [3] and in data set [4] were under 14 µL/min/mg and 22 µL/min/mg, respectively.
For the compound `COc1cc(C(=O)NS(C)(=O)=O)ccc1-c1cnc(Oc2cc(Cl)cc(Cl)c2)c(C(F)(F)F)c1`, the results for the IC50 in data set [1] and in data set [5] were 28 nM and 2350 nM, respectively. Further, the microsomal CLint at 1 µM in data set [3] and in data set [4] was under 14 µL/min/mg throughout.
With `CC(C)COc1ncc(-c2ncc(C(=O)NS(C)(=O)=O)cc2F)cc1Cl`, the half-inhibitory concentration (IC50) in data set [1] was determined as 10600 nM. Also, the microsomal CLint at 1 µM in data set [3] and in data set [4] was 18 µL/min/mg in each case.
Turning to `CC(C)COc1ncc(-c2ccc(C(=O)NS(C)(=O)=O)cc2OC(F)(F)F)cc1Cl`, the IC50 amounted to 140 nM in data set [1] and 3700 nM in data set [5]. The figures for the microsomal CLint at 1 µM in data set [3] and in data set [4] were under 14 µL/min/mg and over 399 µL/min/mg, respectively.
In data set [2], `CS(=O)(=O)NC(=O)c1csc(Nc2ccc(Cl)c(Cl)c2)n1` had an inhibition of under 5%.
With `COc1cc(C(=O)NS(C)(=O)=O)ccc1-c1cnc(Sc2cccc(C)c2)c(Cl)c1`, the IC50 in data set [1] worked out at 160 nM. The microsomal CLint at 1 µM is under 14 µL/min/mg in data set [3] and 199 µL/min/mg in data set [4].
For `CC(C)COc1ncc(-c2ccc(C(=O)NS(C)(=O)=O)cc2C(F)(F)F)cc1Cl`, the figures for the IC50 in data set [1] and in data set [5] were 270 nM and 3100 nM, respectively. Further, the microsomal CLint at 1 µM was under 14 µL/min/mg in data set [3] and over 399 µL/min/mg in data set [4].
Compound `CS(=O)(=O)NC(=O)CSCC(=O)Nc1ccc(Cl)c(Cl)c1` registered an inhibition in data set [2] of under 5%.
The compound `CC(C)COc1ncc(-c2ccc(C(=O)NS(C)(=O)=O)c(Cl)c2)cc1Cl` yielded an IC50 in data set [1] of over 42000 nM. Besides, the microsomal CLint at 1 µM in data set [3] was under 14 µL/min/mg; in data set [4], 26 µL/min/mg.
Regarding `CC(C)COc1ncc(-c2ccc(C(=O)NS(C)(=O)=O)cc2F)cc1Cl`, the IC50 amounted to 660 nM in data set [1] and 23000 nM in data set [5]. For the same compound, the microsomal CLint at 1 µM was determined as 22 µL/min/mg in data set [3] and 27 µL/min/mg in data set [4].
Take `Cc1nn(-c2ccc(Cl)c(Cl)c2)c(C)c1C(=O)NS(C)(=O)=O`: the inhibition in data set [2] was under 5%.
In turn, `CS(=O)(=O)NC(=O)c1ccc(=O)n(Cc2ccc(Cl)c(Cl)c2)c1` had an inhibition in data set [2] of under 5%.
Regarding `CS(=O)(=O)NC(=O)c1ccc(-c2ccc(Cl)c(Cl)c2)cc1`, in data set [6], the Ki was over 30000 nM. Also, the IC50 in data set [1] is 10700 nM; in data set [5], over 42000 nM.
Compound `CS(=O)(=O)NC(=O)C1CC(=O)N(c2ccc(Cl)c(Cl)c2)C1` (stereo not given) gave an inhibition in data set [2] of under 5%.
In the case of `COc1cc(C(=O)NS(C)(=O)=O)ccc1-c1cnc(Oc2cc(Cl)cc(Cl)c2)c(C(F)F)c1`, the microsomal CLint at 1 µM in data set [3] and in data set [4] was under 14 µL/min/mg in each case. This compound also showed an IC50 in data set [5] of 18800 nM.
In turn, `CS(=O)(=O)NC(=O)C(=O)c1cc(-c2ccc(Cl)c(Cl)c2)on1` yielded an inhibition in data set [2] of under 5%.
For `CC(C)(C)OC(=O)N[C@@H](CC(=O)NS(C)(=O)=O)Cc1ccc(Cl)c(Cl)c1`, in data set [2], the inhibition was under 5%.
Consider `COc1cc(C(=O)NS(C)(=O)=O)ccc1-c1cnc(OCC(C)C)c(Cl)c1`, for which the IC50 in data set [1] was 350 nM; in data set [5], over 30000 nM. In addition, the intrinsic metabolic clearance (microsomal CLint) at 1 µM worked out at 32 µL/min/mg in data set [3] and 44 µL/min/mg in data set [4].
In data set [2], `CS(=O)(=O)NC(=O)c1cc(-c2ccc(Cl)c(Cl)c2)nc2ccccc12` yielded an inhibition of under 5%.
The compound `CS(=O)(=O)NC(=O)c1cscc1SCc1ccc(Cl)c(Cl)c1` yielded an inhibition in data set [2] of under 5%.
In the case of `CC(C)COc1ncc(-c2ccc(C(=O)NS(C)(=O)=O)c(F)c2)cc1Cl`, the IC50 in data set [1] worked out at 3040 nM; in data set [5], 18000 nM. In addition, the values for the microsomal CLint at 1 µM in data set [3] and in data set [4] were 28 µL/min/mg and under 14 µL/min/mg, respectively.
Compound `CS(=O)(=O)NC(=O)c1cc(F)c(COc2ccc(Cl)c(Cl)c2)cc1F` yielded an inhibition constant Ki in data set [6] of over 30000 nM.
In turn, `CS(=O)(=O)NC(=O)c1cc(F)c(Oc2ccc(Cl)c(Cl)c2)cc1F` yielded a Ki in data set [6] of over 30000 nM. The IC50 in data set [1] is 740 nM; in data set [5], over 30000 nM.
Compound `CS(=O)(=O)NC(=O)c1cc(F)c(-c2ccc(Cl)c(Cl)c2)cc1F` registered a Ki in data set [6] of over 30000 nM. The concentration for half-maximal inhibition (IC50) in data set [1] was 2540 nM; in data set [5], over 42000 nM.
Consider `COc1cc(C(=O)NS(C)(=O)=O)ccc1-c1cnc(Oc2cc(Cl)cnc2OC)c(Cl)c1`, for which the IC50 in data set [1] is 150 nM; in data set [5] it was 11600 nM. Besides, the microsomal CLint at 1 µM in data set [3] and in data set [4] was under 14 µL/min/mg throughout.
For `CS(=O)(=O)NC(=O)CCc1ccc(Cl)c(Cl)c1`, in data set [2], the inhibition is under 5%.
With `CS(=O)(=O)NC(=O)c1ccc2c(-c3ccc(C(F)(F)F)c(Cl)c3)nccc2c1`, in data set [6], the Ki is over 30000 nM. Moreover, the IC50 was 1550 nM in data set [1] and over 30000 nM in data set [5].
On to `CS(=O)(=O)NC(=O)C1CCN(C(=O)c2ccc(Cl)c(Cl)c2)C1` (stereo not given), for which the inhibition in data set [2] was under 5%.
In the case of `CN(C)CCOC(c1ccccc1)c1ccccc1`, the inhibition entry in data set [7] is “Active”.
For `COc1cc(C(=O)NS(C)(=O)=O)ccc1-c1cnc(OCc2ccc(Cl)cc2)c(Cl)c1`, the figures for the IC50 in data set [1] and in data set [5] were 109 nM and 21000 nM, respectively. For the same compound, the intrinsic clearance (microsomal CLint) at 1 µM in data set [3] and in data set [4] was under 14 µL/min/mg each time.
For `CC(C)COc1ncc(-c2ccc(C(=O)NS(C)(=O)=O)cc2C2=CCOC2)cc1Cl`, the half-maximal inhibitory concentration (IC50) is 260 nM in data set [1] and over 42000 nM in data set [5]. In addition, the microsomal CLint at 1 µM is under 14 µL/min/mg in data set [3] and over 399 µL/min/mg in data set [4].
In data set [2], `CS(=O)(=O)NC(=O)C1CC(=O)N(Cc2ccc(Cl)c(Cl)c2)C1` (stereo not given) yielded an inhibition of under 5%.
As to `COc1cc(C(=O)NS(C)(=O)=O)ccc1-c1cnc(Oc2cc(F)ccc2F)c(Cl)c1`, the intrinsic metabolic clearance (microsomal CLint) at 1 µM in data set [3] is 33 µL/min/mg; in data set [4] it was under 14 µL/min/mg. Besides, in data set [5], inhibition was half-maximal at 23700 nM (IC50).
`CS(=O)(=O)NC(=O)c1ccc2nc(-c3ccc(Cl)c(Cl)c3)cn2c1` returned an inhibition in data set [2] of under 5%.
In the case of `COc1cc(C(=O)NS(C)(=O)=O)ccc1-c1cnc(N2CCC[C@H]2C(C)C)c(Cl)c1`, the microsomal CLint at 1 µM came to 40 µL/min/mg in data set [3] and 385 µL/min/mg in data set [4]. The compound also returned an IC50 in data set [5] of 2500 nM.
Take `CS(=O)(=O)NC(=O)c1cc(-c2ccc(Cl)c(Cl)c2)on1`: the inhibition in data set [2] is under 5%.
Still for that read-out and setting: to `CS(=O)(=O)NC(=O)CNC(=O)c1ccc(Cl)c(Cl)c1` belongs under 5%.
`CC(C)COc1ncc(Oc2nccc3cc(C(=O)NS(C)(=O)=O)ccc23)cc1Cl` yielded an IC50 in data set [1] of 200 nM.
Take `COc1cc(C(=O)NS(C)(=O)=O)ccc1-c1cnc(OCC2(C)CC2)c(Cl)c1`: the IC50 in data set [1] turned out to be 200 nM; in data set [5], 9300 nM. Moreover, the microsomal CLint at 1 µM in data set [3] and in data set [4] was under 14 µL/min/mg each time.
On to `CC(C)COc1ncc(-c2ccc(C(=O)NS(C)(=O)=O)cc2)cc1Cl`, for which the IC50 in data set [1] is 1190 nM. Also, the values for the microsomal CLint at 1 µM in data set [3] and in data set [4] were under 14 µL/min/mg and 14 µL/min/mg, respectively.
The compound `CS(=O)(=O)NC(=O)CSCc1ccc(Cl)c(Cl)c1` yielded an inhibition in data set [2] of under 5%.
`O=S(=O)(Nc1ncns1)c1ccc2c(-c3ccc(C(F)(F)F)c(Cl)c3)nccc2c1` had a Ki in data set [6] of 2000 nM. In addition, the IC50 was 590 nM in data set [1] and 27000 nM in data set [5].
